# Kir21 inh: inhibitors of mouse Kir2.1 inward-rectifier potassium channel; Inward rectifier potassium channel 2 (Mus musculus), P35561; HEK293-Kir2.1, FluxOR thallium flux fluorescence; stronger effect = lower value; B-score at 10 µM; 310,000 compounds, 0.85% hits;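 active = fluorescence ratio B-score at or below minus 3 SD of library scores, with starting-brightness B-score within 2 SD, cut at about -4.2 in these data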;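 also: channel flux triggered by added potassium and thallium sulfate stimulus; B-score of peak minus minimum fluorescence over baseline after thallium stimulus; more negative B-score means stronger Kir2.1 block with less thallium influx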
# KCNQ1 inh: inhibitors of human KCNQ1 channel, primary screen, cell-based, thallium flux, high-throughput. CHO-K1 KCNQ1, FluxOR thallium flux fluorescence; stronger effect = higher value. B-score at 10 µM. 310,000 compounds, 1.3% hits;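 active = compounds whose thallium flux B-score, printed positive for inhibition, exceeds three library SD while starting fluorescence stays within three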;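 also: channel opened by potassium depolarization with thallium stimulus after 20 min compound exposure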
# hERG rescue: hERG rescue from dofetilide block, primary screen, cell-based, CHO-hERG, FluxOR thallium flux, dofetilide IC70; AID 1511, 2009; 310,000 compounds, 0.51% hits; dofetilide IC70 present; Voltage-gated inwardly rectifying potassium channel KCNH2 (Homo sapiens), Q12809; activation (rescue from dofetilide block), less the hit threshold, % at 10 µM;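 active = activation above the mean of controls blocked by dofetilide plus 5 SD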;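 also: thallium influx through hERG after potassium depolarization seen as dye fluorescence rise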
# Target sequence (Q12809 whole entry, looked up): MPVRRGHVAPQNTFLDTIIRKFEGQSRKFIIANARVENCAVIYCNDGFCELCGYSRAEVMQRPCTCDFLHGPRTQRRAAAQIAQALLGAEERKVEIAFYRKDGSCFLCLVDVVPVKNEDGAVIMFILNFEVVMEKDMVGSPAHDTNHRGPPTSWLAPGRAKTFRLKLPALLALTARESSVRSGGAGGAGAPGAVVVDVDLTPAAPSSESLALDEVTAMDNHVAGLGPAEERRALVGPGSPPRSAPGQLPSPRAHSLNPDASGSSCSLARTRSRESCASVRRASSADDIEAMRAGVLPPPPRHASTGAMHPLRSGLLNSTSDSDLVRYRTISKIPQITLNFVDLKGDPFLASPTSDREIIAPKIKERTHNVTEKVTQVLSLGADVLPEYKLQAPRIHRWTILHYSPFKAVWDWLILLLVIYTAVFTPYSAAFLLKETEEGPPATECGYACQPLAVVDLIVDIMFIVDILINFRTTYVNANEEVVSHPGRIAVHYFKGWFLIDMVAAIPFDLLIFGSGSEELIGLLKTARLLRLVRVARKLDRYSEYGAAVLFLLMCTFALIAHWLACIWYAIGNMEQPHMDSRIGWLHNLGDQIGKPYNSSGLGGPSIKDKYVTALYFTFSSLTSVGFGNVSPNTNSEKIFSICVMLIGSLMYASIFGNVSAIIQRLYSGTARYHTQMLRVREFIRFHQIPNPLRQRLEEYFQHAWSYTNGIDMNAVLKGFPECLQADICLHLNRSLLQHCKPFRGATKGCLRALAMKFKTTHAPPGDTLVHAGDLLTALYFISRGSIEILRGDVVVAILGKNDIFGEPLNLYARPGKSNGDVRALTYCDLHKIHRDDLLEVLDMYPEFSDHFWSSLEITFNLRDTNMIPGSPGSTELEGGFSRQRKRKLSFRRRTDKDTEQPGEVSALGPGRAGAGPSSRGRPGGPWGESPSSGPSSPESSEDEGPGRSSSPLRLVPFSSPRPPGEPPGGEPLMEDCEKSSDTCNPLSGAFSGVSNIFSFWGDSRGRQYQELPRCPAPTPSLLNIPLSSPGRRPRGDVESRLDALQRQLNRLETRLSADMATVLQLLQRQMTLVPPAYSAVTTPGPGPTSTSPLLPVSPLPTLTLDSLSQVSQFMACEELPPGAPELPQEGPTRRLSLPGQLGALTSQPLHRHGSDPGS
# KCNQ1 pot: potentiators or activators of KCNQ1 channel, primary screen, cell-based, thallium flux, high-throughput. Potassium voltage-gated channel subfamily KQT member 1 (Homo sapiens), P51787. CHO-K1 KCNQ1, thallium flux FluxOR fluorescence; stronger effect = higher value. B-score at 10 µM. 310,000 compounds, 0.35% hits. AID 2648, 2010;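 active = fluorescence ratio B-score, a plate-corrected score, at least three library SD, with initial intensity B-score within 5 SD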
#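 Medium – assay buffer, equal DMSO in all wells · Material – CHO-K1 cell line with stable KCNQ1 potassium channel expression · Signal – kinetic FluxOR thallium fluorescence, 10-s 1-Hz baseline, 110-s post-stimulus read · Compound – single concentration per compound, DMSO matched to controls · Schedule – 37 °C overnight plating, 90-min dark dye load, 20-min compound pretreatment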
# KCNK3 inh: human KCNK3 channel inhibitors, primary screen, CHO cells, FluxOR thallium flux, B-score | B-score at 10 µM | 340,000 compounds, 0.84% hits | Potassium channel subfamily K member 3 (Homo sapiens), O14649 | FluxOR fluorescence; stronger effect = lower value;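 active = B-score under library mean minus 4 SD, starting fluorescence ratio at most library mean plus 5 SD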;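 also: more negative B-score means stronger inhibition of thallium flux through KCNK3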
# KCNK9 block: KCNK9 potassium channel inhibitors, primary screen, HEK293 cells, thallium flux; B-score at 10 µM; 310,000 compounds, 1.2% hits; FluxOR thallium flux fluorescence; stronger effect = lower value; Potassium channel subfamily K member 9 (Homo sapiens), Q9NPC2;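 active = ratio B-score over 3 SD below the library mean, with starting fluorescence within 5 SD of its mean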;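 also: negative B-score means less thallium flux so channel inhibition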
# KCNK9 inh conf: KCNK9 potassium channel inhibitors, confirmation, HEK293 cells, thallium flux, duplicate; AID 492992, 2010; shares compounds with KCNK9 block; FluxOR thallium flux fluorescence; 4,900 compounds, 43% hits; inhibition, % at 10 µM;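 active = thallium signal inhibited by more than 5 SD of the compound-free buffer control wells, on both duplicate plates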;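 also: 0% = assay buffer control wells without compound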
# Kir21 sel: mouse Kir2.1 channel inhibition, confirmation, selectivity assay for KCNK9 modulator project, cell-based, HEK293, thallium flux; shares compounds with KCNK9 block; Kir2.1 cells, FluxOR thallium flux fluorescence; inhibition, % at 10 µM; 4,900 compounds, 4% hits;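 active = thallium signal drop more than 5 SD beyond the mean of the no-compound control wells, seen in both duplicate plates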;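 also: signal is fluorescence rise after thallium addition divided by baseline fluorescence; plate controls were assay buffer only for no effect and full block by chlorpromazine control for full effect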
# HEK293 Tl ctr: thallium flux in non-induced HEK293 cells, confirmation, counter-screen for KCNK9 inhibitor project, cell-based, second counter screen, non-induced KCNK9-HEK293; shares compounds with KCNK9 block; FluxOR thallium flux; inhibition, % at 10 µM; 4,900 compounds, 40% hits;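 active = thallium signal drop beyond 5 SD of the untreated control mean, on both duplicate plates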;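 also: plate controls were buffer only IC0 wells for no effect and SID17386958 at its maximal inhibitory level for full effect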
# The depositor's hits bear a star; i = inactive; x = no result given. Compounds with a hit are over-represented: about 3.7% of the library has one in this group of screens.
SMILES,Kir21 inh,KCNQ1 inh,hERG rescue,KCNQ1 pot,KCNK3 inh,KCNK9 block,KCNK9 inh conf,Kir21 sel,HEK293 Tl ctr
COn1c(SCc2ccc(Cl)cc2)nc2ccccc2c1=O,0.15,i,-21,i,i,-18*,66%*,i,34%*
CCCCc1c(O)nc(SCC(=O)c2ccccc2)n(-c2ccccc2OC)c1=O,-0.63,i,-19,i,i,-13*,51%*,i,25%*
O=C(Cc1ccccc1)Nc1cccc(-c2nnc(-c3ccco3)o2)c1,0.93,i,-13,i,i,i,x,x,x
CCOC(=O)CSc1nc2c(sc(=S)n2-c2ccc(OCC)cc2)c(=O)[nH]1,0.3,i,-8,i,i,i,x,x,x
COc1ccc(N2CCN(c3ccc(S(=O)(=O)N(C(C)C)C(C)C)cn3)CC2)cc1,-0.88,i,-8,i,i,i,x,x,x
CSc1ccccc1OCc1cc(C(=O)N(C)Cc2ccc(C)o2)no1,-1.1,i,-10,i,i,i,i,i,i
COc1ccc(NC(=O)CN2C(=O)NC(c3ccccc3)(c3ccccc3)C2=O)cc1OC,-0.78,i,-2,i,i,-16*,i,i,i
O=[N+]([O-])c1cccc(OCCN2CCC(Cc3ccccc3)CC2)c1,-1.2,7*,-16,i,i,i,i,i,i
CCCn1c(SCC(=O)Nc2ccccc2Oc2ccccc2)n[nH]c1=O,-3.8,i,-13,i,i,i,x,x,x
Cc1nn(Cc2ccc(C(=O)NC(C)(C)C)o2)c(C)c1Br,-0.67,i,-17,i,i,i,x,x,x
CCOC(=O)COc1nc(-c2ccccc2)cc(-c2ccco2)c1C#N,0.63,i,-5,i,i,-8.2*,49%*,i,34%*
CCC1C(=NO)C(CC)C(c2ccccc2)NC1c1ccccc1 (stereo not drawn),-0.95,i,-11,i,i,i,i,i,i
Cc1cc(Br)c(Oc2cc(NN3CCCCC3)c([N+](=O)[O-])cc2[N+](=O)[O-])c(Br)c1,x,x,x,x,i,x,x,x,x
CS(=O)(=O)N(CC(=O)N1CCN(c2ccccc2)CC1)c1ccc(Cl)c(C(F)(F)F)c1,1.6,i,-7,i,i,i,i,i,i
Cc1n[nH]c(C)c1Sc1ccccc1N,-0.51,i,2,i,i,i,x,x,x
C=CCN1c2ccccc2[C@]23C[C@@H](C(=O)OC)N(C(=O)NCCC)C2=NC(C(=O)OC)=C(C(=O)OC)[C@H]13,0.85,i,-3,i,i,-9.3*,32%*,i,30%*
COc1ccc(CNC(=O)CCCNC(=O)c2ccc(Cl)cc2)cc1OC,-0.03,i,-6,i,i,i,x,x,x
CC(c1ccccc1)N(CC(=O)NC1CCCCC1)S(=O)(=O)c1cccc(C(F)(F)F)c1 (stereo not drawn),0.48,i,-9,i,i,-8.2*,49%*,i,47%*
Fc1ccc(Cn2c(SCc3ccc(F)c(C(F)(F)F)c3)nnc2C(F)(F)F)cc1,-0.37,i,-10,i,i,-10*,42%*,i,44%*

# Source: PubChem BioAssay
